{"source": "paper PMC3812312", "about": "(Journal of medicinal chemistry, 2013)", "key": {"[1]": {"target": "human ERβ LBD (Homo sapiens, UniProt Q92731)", "sequence (Q92731 263-530)": "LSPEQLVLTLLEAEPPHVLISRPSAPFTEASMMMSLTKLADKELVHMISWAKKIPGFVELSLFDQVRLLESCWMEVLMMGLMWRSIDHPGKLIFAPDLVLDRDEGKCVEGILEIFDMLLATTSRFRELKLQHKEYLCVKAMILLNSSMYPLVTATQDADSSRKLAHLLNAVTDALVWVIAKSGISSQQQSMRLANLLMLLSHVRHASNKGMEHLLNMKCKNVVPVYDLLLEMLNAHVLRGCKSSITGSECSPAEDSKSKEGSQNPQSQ", "test": "ERβ agonist luciferase reporter assay in HEK 293T cells", "type": "cell-based", "settings": "10 μM; for ER subtype preference (ratio of ERα to ERβ agonist activity): agonist assay; for ERβ agonist activity: HEK-luciferase assay"}, "[2]": {"tested_on": "MDA-MB-231 cells", "test": "Cell viability assay", "type": "cell-based", "settings": "72 hours after drug dosing; ERα−/β− breast cancer", "outline": "(§1)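 Cell lines: MCF-7 (gift) and MDA-MB-231, DU145 and Vero (ATCC), kept in EMEM with 10% FBS, with or without antibiotics, at 37 °C under 5% CO2. Cells exposed to test compound in duplicate for 72 h; viability read by MTS and MTT colorimetric assays per manufacturer's instructions. IC50 obtained by logit plot analysis.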"}, "[3]": {"tested_on": "VERO cells", "test": "Cell viability assay", "type": "cell-based", "settings": "VERO versus MCF-7"}, "[4]": {"tested_on": "MCF-7 cells", "test": "Cell viability assay", "type": "cell-based, human"}, "[5]": {"target": "human recombinant HDAC1 (Homo sapiens, UniProt Q13547)", "sequence (Q13547 whole entry, canonical isoform)": "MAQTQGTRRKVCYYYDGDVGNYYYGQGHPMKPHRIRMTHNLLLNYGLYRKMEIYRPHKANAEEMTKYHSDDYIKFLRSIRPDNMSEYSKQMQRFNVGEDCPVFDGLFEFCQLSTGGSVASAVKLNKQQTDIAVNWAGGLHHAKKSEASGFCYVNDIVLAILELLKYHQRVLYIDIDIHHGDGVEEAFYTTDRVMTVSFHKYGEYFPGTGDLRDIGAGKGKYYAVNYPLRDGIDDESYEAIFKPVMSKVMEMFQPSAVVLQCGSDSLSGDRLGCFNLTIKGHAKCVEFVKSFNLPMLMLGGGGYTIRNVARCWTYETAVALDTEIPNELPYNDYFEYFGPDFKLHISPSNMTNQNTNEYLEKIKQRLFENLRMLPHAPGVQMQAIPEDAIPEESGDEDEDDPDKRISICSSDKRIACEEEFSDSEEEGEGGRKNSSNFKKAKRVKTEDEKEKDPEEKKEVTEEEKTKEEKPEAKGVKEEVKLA", "test": "HDAC activity assay", "type": "biochemical", "settings": "HDAC isoforms 1, 6 and 8 tested"}, "[6]": {"target": "T1, human ERα ligand binding domain (Homo sapiens, UniProt P03372)", "T1 sequence (P03372 301-595)": "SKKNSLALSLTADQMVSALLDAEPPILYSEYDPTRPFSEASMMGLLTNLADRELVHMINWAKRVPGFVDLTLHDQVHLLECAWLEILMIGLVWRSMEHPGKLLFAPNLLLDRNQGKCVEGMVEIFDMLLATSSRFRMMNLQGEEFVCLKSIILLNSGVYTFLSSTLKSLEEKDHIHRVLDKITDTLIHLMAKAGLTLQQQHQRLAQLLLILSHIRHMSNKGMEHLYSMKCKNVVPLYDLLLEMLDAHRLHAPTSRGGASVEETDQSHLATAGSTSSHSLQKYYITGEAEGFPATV", "test": "ERα agonist luciferase reporter assay in HEK 293T cells", "type": "cell-based", "settings": "10 μM, charcoal stripped serum"}, "[7]": {"tested_on": "DU145 cells", "test": "Cell viability assay", "type": "cell-based", "settings": "72 hours after drug dosing; metastatic prostate cancer", "outline": "as §1"}, "[8]": {"target": "T2, human recombinant HDAC8 (Homo sapiens, UniProt Q9BY41)", "T2 sequence (Q9BY41 1-377)": "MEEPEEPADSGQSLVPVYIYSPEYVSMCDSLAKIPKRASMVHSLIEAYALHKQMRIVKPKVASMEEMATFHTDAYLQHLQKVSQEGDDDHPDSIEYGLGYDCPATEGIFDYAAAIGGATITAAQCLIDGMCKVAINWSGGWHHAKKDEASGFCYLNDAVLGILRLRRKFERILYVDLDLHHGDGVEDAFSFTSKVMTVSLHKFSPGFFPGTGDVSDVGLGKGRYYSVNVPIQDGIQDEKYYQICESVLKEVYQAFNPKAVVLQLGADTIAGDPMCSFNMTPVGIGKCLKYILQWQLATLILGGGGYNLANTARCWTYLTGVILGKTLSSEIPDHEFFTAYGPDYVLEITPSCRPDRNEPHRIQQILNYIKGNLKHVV", "test": "HDAC activity assay", "type": "biochemical", "settings": "maximum concentration tested 100 μM"}, "[9]": {"tested_on": "human recombinant HDAC6", "test": "HDAC activity assay", "type": "biochemical", "settings": "HDAC6 vs HDAC1 and HDAC8", "outline": "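Run under contract. Human recombinant HDAC1, HDAC6 or HDAC8 incubated with HDAC substrate, 5 μg BSA and serial dilutions of test compound (DMSO stocks; 1% DMSO final, top 100 μM) in duplicate, 37 °C, 30 min. Developer added for 15 min at room temperature; fluorescence ex 360/em 460 nm.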"}}, "note": "Entries after “also recorded” stand apart in the source; their conditions may differ.", "data": [{"compound": "C[C@]12CC[C@@H]3c4ccc(O)cc4CC[C@H]3[C@@H]1CC[C@@]2(O)c1cn(CCCC(=O)NO)nn1", "note": "[1a, 4-(4-((8R,9S,13S,14S,17S)-3,17-dihydroxy-13-methyl-7,8,9,11,12,13,14,15,16,17-decahydro-6H-cyclopenta[a]phenanthren-17-yl)-1H-1,2,3-triazol-1-yl)-N-hydroxybutanamide]", "values": [{"measurement": "ER subtype preference (ratio of ERα to ERβ agonist activity)", "setting": "[1]", "value": "too weak in vitro to have an obvious preference"}, {"measurement": "antiproliferative activity IC50, MDA-MB-231", "setting": "[2]", "value": "comparable; also recorded: inhibit the growth of MDA-MB-231"}, {"measurement": "in vitro therapeutic index (IVTI)", "setting": "[3]", "value": "greater IVTI"}, {"measurement": "antiproliferative activity IC50, MCF-7", "setting": "[4]; 72 hours after drug dosing, ERα+/β+ breast cancer", "value": "comparable"}, {"measurement": "HDAC inhibition activity, overall (isoform not given)", "setting": "[5]", "value": "most potent HDACi"}]}, {"compound": "C[C@]12CC[C@@H]3c4ccc(O)cc4CC[C@H]3[C@@H]1CC[C@@]2(O)c1cn(CCCCC(=O)NO)nn1", "note": "[1b, 5-(4-((8R,9S,13S,14S,17S)-3,17-dihydroxy-13-methyl-7,8,9,11,12,13,14,15,16,17-decahydro-6H-cyclopenta[a]phenanthren-17-yl)-1H-1,2,3-triazol-1-yl)-N-hydroxypentanamide]", "values": [{"measurement": "ERα agonist activity (fold activation, relative to control no drug)", "setting": "[6]", "value": "most significant ERα agonist effect"}]}, {"compound": "C[C@]12CC[C@@H]3c4ccc(O)cc4CC[C@H]3[C@@H]1CC[C@@]2(O)c1cn(CCCCCC(=O)NO)nn1", "note": "[1c, 6-(4-((8R,9S,13S,14S,17S)-3,17-dihydroxy-13-methyl-7,8,9,11,12,13,14,15,16,17-decahydro-6H-cyclopenta[a]phenanthren-17-yl)-1H-1,2,3-triazol-1-yl)-N-hydroxyhexanamide]", "values": [{"measurement": "ERβ agonist activity", "setting": "[1]", "value": "significant ERβ activation"}, {"measurement": "ER subtype preference (ratio of ERα to ERβ agonist activity)", "setting": "[1]", "value": "preferentially bind ERβ"}, {"measurement": "antiproliferative activity IC50, MDA-MB-231", "setting": "[2]", "value": "inhibit the growth of MDA-MB-231"}, {"measurement": "antiproliferative activity IC50, DU145", "setting": "[7]", "value": "evidence of DU145 cell growth inhibition"}, {"measurement": "HDAC inhibition activity, overall (isoform not given)", "setting": "[5]", "value": "most potent HDACi; also recorded: nM HDACi potency"}]}, {"compound": "C[C@]12CC[C@@H]3c4ccc(O)cc4CC[C@H]3[C@@H]1CC[C@@]2(O)c1cn(CCCCCCC(=O)NO)nn1", "note": "[1d, 7-(4-((8R,9S,13S,14S,17S)-3,17-dihydroxy-13-methyl-7,8,9,11,12,13,14,15,16,17-decahydro-6H-cyclopenta[a]phenanthren-17-yl)-1H-1,2,3-triazol-1-yl)-N-hydroxyheptanamide]", "values": [{"measurement": "HDAC8 inhibition IC50", "setting": "[8]", "value": "order of magnitude greater HDAC8 inhibition"}, {"measurement": "ERβ agonist activity", "setting": "[1]", "value": "significant ERβ activation"}, {"measurement": "ER subtype preference (ratio of ERα to ERβ agonist activity)", "setting": "[1]", "value": "preferentially bind ERβ"}, {"measurement": "antiproliferative activity IC50, MDA-MB-231", "setting": "[2]", "value": "inhibit the growth of MDA-MB-231"}, {"measurement": "antiproliferative activity IC50, DU145", "setting": "[7]", "value": "evidence of DU145 cell growth inhibition"}, {"measurement": "HDAC inhibition activity, overall (isoform not given)", "setting": "[5]", "value": "most potent HDACi; also recorded: nM HDACi potency"}, {"measurement": "ERα agonist activity (fold activation, relative to control no drug)", "setting": "[6]", "value": "most significant ERα agonist effect"}]}, {"compound": "C[C@]12CC[C@@H]3c4ccc(O)cc4CC[C@H]3[C@@H]1CC[C@@]2(O)c1cn(CCCCCCCC(=O)NO)nn1", "note": "[1e, 8-(4-((8R,9S,13S,14S,17S)-3,17-dihydroxy-13-methyl-7,8,9,11,12,13,14,15,16,17-decahydro-6H-cyclopenta[a]phenanthren-17-yl)-1H-1,2,3-triazol-1-yl)-N-hydroxyoctannamide]", "values": [{"measurement": "ER subtype preference (ratio of ERα to ERβ agonist activity)", "setting": "[1]", "value": "too weak in vitro to have an obvious preference"}, {"measurement": "HDAC inhibition activity, overall (isoform not given)", "setting": "[5]", "value": "poor HDAC inhibition profile"}]}, {"compound": "CC/C(=C(\\c1ccccc1)c1ccc(OCCN(C)Cc2ccc(-c3cn(CCCCCC(=O)NO)nn3)cc2)cc1)c1ccccc1", "note": "[compound 2, Tamoxifen-Triazolylhydroxamic acid]", "values": [{"measurement": "in vitro therapeutic index (IVTI)", "setting": "[3]", "value": "greater IVTI"}, {"measurement": "potency relative to SAHA against MCF-7 (fold less potent)", "setting": "[4]", "value": "about 1.7 fold"}]}, {"compound": "CC/C(=C(\\c1ccccc1)c1ccc(OCCN(C)Cc2ccc(NC(=O)CCCCCCC(=O)NO)cc2)cc1)c1ccccc1", "note": "[compound 3, Tamoxifen-SAHA Conjugate]", "values": [{"measurement": "in vitro therapeutic index (IVTI)", "setting": "[3]", "value": "greater IVTI"}, {"measurement": "HDAC isoform selectivity", "setting": "[9]", "value": "selective for HDAC6"}, {"measurement": "potency relative to SAHA against MCF-7 (fold less potent)", "setting": "[4]", "value": "equipotent to SAHA"}]}]}
